The values that follow come from ChEMBL document CHEMBL3232838, “Synthesis, crystal structure and biological evaluation of some novel 1,2,4-triazolo[3,4-b]-1,3,4-thiadiazoles and 1,2,4-triazolo[3,4-b]-1,3,4-thiadiazines” (Eur J Med Chem, 2014).

The target in assay [1] is Intestinal-type alkaline phosphatase (Bos taurus) (UniProt P19111). The assay is described as follows: Inhibition of calf intestinal alkaline phosphatase using p-nitrophenyl phosphate as substrate preincubated for 10 mins before substrate addition after 30 mins. On the set-up: concentration or dose not given beside the values.
Intestinal-type alkaline phosphatase (Bos taurus), sequence (P19111 20-506 limits assumed): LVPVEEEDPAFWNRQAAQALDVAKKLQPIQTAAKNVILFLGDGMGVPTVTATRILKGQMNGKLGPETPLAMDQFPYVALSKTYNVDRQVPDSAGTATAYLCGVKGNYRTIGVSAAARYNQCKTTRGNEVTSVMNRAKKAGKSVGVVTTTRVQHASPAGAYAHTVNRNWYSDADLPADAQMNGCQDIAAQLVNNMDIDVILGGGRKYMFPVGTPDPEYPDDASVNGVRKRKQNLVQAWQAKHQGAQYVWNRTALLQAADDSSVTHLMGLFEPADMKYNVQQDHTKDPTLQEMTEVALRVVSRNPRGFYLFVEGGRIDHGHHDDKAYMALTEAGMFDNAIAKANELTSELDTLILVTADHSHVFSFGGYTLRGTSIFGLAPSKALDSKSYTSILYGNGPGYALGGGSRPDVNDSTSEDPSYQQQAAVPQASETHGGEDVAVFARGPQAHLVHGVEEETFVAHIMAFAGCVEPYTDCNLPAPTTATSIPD
Assay [2] in a line: Anticancer activity against Syrian golden hamster BHK21 cells at 1 uM after 48 hrs by SRB assay. The format is functional. Conditions: Mesocricetus auratus, BHK-21, 48 h; read-out: GI. In outline:
(§1)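 RPMI-1640 culture with 10% heat-inactivated FBS, 2 mM glutamine, 1 mM pyruvate and penicillin/streptomycin at 37 °C, 5% CO2. Cells per 96-well well: H157 10⁴, BHK-21 5×10⁴. After 24 h, monolayers were exposed to 100, 10, 1 or 0.1 µM compound for 48 h, with vincristine as standard. Cells were fixed in cold 50% TCA (4 °C, 1 h) and stained with 0.4% SRB in 1% acetic acid (30 min). Dye was dissolved in 10 mM Tris and read at A490 minus A630. Read-out was percent inhibition.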

Assay [3] concerns the target Acetylcholinesterase (Electrophorus electricus) (UniProt O42275). The assay is described as follows: Inhibition of electric eel acetylcholinesterase using acetylthiocholine iodide as substrate preincubated for 10 mins before substrate addition after 15 mins by Ellman's method.
A short description of assay [4]: Anticancer activity against Syrian golden hamster BHK21 cells at 100 uM after 48 hrs by SRB assay. Conditions: Mesocricetus auratus, BHK-21, 48 h; read-out: GI. It counts as functional. In outline:
as §1
On the technique in general: In SRB staining, fixed cells bind dye roughly in proportion to their protein.

The nature of assay [5]: Anticancer activity against Syrian golden hamster BHK21 cells at 0.1 uM after 48 hrs by SRB assay. The format is functional. To be noted: Mesocricetus auratus, BHK-21, 48 h; read-out: GI. In outline: as §1
In assay [6] the test system is NCI-H157. The assay is described as follows: Anticancer activity against human NCI-H157 cells at 0.1 uM after 48 hrs by SRB assay. It counts as functional. Conditions: NCI-H157, 48 h, read-out: GI. In outline: as §1
The nature of assay [7]: Anticancer activity against Syrian golden hamster BHK21 cells at 10 uM after 48 hrs by SRB assay. It counts as functional. To be noted: Mesocricetus auratus, BHK-21, 48 h; read-out: GI. In outline: as §1
In assay [8] the test system is Leishmania major. The assay is described as follows: Antileishmanial activity against promastigote form of Leishmania major at 100 uM after 72 hrs by MTT assay. The format is functional. In outline:
(§2)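 Log-phase promastigotes grown at 25 °C in phenol-red-free D-MEM/F-12 with 10% heat-inactivated FBS, washed in PBS, seeded at 2.5×10⁶/mL (100 µL/well). Compounds in triplicate wells, 72 h at 25 °C; amphotericin B standard. MTT (5 mg/mL stock) 3 h, stopped with 50% isopropanol/10% SDS, OD570 minus 690. Percent inhibition vs control; mean ± SEM of three independent experiments.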
(In general: Tetrazolium assays rely on reduction of a dye to a coloured formazan, in cell work by metabolically active cells.)

Assay [9] concerns NCI-H157. The assay is described as follows: Anticancer activity against human NCI-H157 cells at 100 uM after 48 hrs by SRB assay. The format is functional. To be noted: NCI-H157, 48 h, read-out: GI. In outline: as §1
A further assay deals with Cholinesterase (Homo sapiens, UniProt P06276). The assay is described as follows: Inhibition of human BChE using butyrylthiocholine iodide as substrate preincubated for 10 mins before substrate addition after 15 mins by Ellman's method. In outline:
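Ellman assay in 50 mM Tris-HCl, 0.1 M NaCl, 0.02 M MgCl2, pH 8.0, with DMSO at 1% final. hBChE (3.4 U/mg) is preincubated with compound for 10 min at 25 °C. Blanks lack enzyme or substrate. IC50 from linear regression.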
For orientation: Ellman's reagent forms a yellow product with free thiols.

For assay [10], the system named is NCI-H157. The assay is described as follows: Anticancer activity against human NCI-H157 cells at 1 uM after 48 hrs by SRB assay. The format is functional. Conditions: NCI-H157, 48 h, read-out: GI. In outline: as §1
Assay [11] relates to Leishmania major. The assay is described as follows: Antileishmanial activity against promastigote form of Leishmania major at 0.1 uM after 72 hrs by MTT assay. It counts as functional. In outline: as §2
Assay [12] relates to NCI-H157. The assay is described as follows: Anticancer activity against human NCI-H157 cells at 10 uM after 48 hrs by SRB assay. Conditions: NCI-H157, 48 h, read-out: GI. The format is functional. In outline: as §1
The subject of assay [13] is Leishmania major. The assay is described as follows: Antileishmanial activity against promastigote form of Leishmania major at 1 uM after 72 hrs by MTT assay. The format is functional. In outline: as §2
In assay [14] the test system is Leishmania major. The assay is described as follows: Antileishmanial activity against promastigote form of Leishmania major at 10 uM after 72 hrs by MTT assay. The format is functional. In outline:
as §2

Cholinesterase, sequence (P06276 whole entry): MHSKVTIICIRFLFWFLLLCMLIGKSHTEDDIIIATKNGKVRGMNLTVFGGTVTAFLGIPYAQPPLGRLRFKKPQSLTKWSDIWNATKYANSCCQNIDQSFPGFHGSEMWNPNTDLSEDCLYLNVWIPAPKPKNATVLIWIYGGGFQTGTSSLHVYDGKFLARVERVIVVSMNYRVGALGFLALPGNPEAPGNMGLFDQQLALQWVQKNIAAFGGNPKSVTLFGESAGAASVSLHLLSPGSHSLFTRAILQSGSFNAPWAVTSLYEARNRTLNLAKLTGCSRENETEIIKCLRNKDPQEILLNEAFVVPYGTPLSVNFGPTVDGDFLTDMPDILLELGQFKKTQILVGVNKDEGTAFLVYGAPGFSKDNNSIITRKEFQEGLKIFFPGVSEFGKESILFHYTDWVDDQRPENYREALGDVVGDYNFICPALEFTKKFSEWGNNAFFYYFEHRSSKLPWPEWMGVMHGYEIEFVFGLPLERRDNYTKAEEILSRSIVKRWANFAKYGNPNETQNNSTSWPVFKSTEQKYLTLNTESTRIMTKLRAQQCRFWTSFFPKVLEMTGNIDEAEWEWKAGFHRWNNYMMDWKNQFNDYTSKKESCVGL
Acetylcholinesterase (Electrophorus electricus), sequence (O42275 24-633 limits assumed): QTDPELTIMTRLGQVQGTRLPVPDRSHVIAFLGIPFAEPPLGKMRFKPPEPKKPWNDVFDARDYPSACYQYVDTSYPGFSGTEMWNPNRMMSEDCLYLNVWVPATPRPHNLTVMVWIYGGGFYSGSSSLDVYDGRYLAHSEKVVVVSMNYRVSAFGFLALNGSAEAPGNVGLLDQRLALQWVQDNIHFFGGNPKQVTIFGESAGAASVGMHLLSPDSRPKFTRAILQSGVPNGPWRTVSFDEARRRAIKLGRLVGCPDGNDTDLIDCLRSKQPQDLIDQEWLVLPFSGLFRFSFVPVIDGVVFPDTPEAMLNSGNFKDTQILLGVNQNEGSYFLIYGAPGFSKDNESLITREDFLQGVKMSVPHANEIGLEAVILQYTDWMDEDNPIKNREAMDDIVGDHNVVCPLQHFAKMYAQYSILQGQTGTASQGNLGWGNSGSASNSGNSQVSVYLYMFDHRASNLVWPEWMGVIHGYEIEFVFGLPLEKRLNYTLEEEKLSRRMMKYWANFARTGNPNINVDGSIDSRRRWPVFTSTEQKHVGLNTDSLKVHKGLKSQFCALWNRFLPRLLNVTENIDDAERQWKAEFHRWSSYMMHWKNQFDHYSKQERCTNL

For `Cc1ccc(C2=Nn3c(nnc3-c3ccncc3)SC2)cc1`, the inhibition in assay [1] was found to be 35.7%; in [3], 46.1%. Further, the inhibition of growth at 1 µM worked out at 62% in [2] and 53.2% in the assay with NCI-H157 [10]. For the same compound, the figures for the inhibition of growth at 100 µM (in assay [4]; in the assay on NCI-H157 [9]) were 72.6% and 63.8%, respectively. For the same compound, the inhibition of growth at 0.1 µM stood at 53.1% in [5] and 50.3% in the assay on NCI-H157 [6]. For the same compound, the inhibition of growth at 10 µM turned out to be 68.7% in [7] and 57.3% in the assay on NCI-H157 [12]. Testing at 100 µM in the assay on Leishmania major [8] gave an inhibition of 43.9%. The IC50 on Cholinesterase came out at 26.1 µM. In the assay with Leishmania major [11], testing at 0.1 µM gave an inhibition of 34.5%. The inhibition at 1 µM with Leishmania major [13] was 37.7%. At 10 µM the inhibition in the assay with Leishmania major [14] was 39.8%.

For orientation: inhibition means how much of the control response was suppressed. By IC50 is commonly meant the point on the concentration scale where inhibition reaches its midpoint.
